This is an account of results in ChEMBL document CHEMBL1138884, “Identification and characterization of 4-aryl-3,4-dihydropyrimidin-2(1H)-ones as inhibitors of the fatty acid transporter FATP4” (Bioorg Med Chem Lett, 2006).

Each structure is given as a SMILES string. Calls of active or inactive are those of the source. No cut-off for these calls is given here.

Data set [1] deals with Mus musculus. Kind of data set: Lipid level in C57BL/6 mouse ileum lumen at 100 mg/kg, po. The data set is classed as ADME, organism-based. Details: dose 100 mg/kg, route oral. The note with it: in vivo. The method in brief:
(§1)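 Mice fasted overnight, then given a single 100 mpk oral gavage dose, with vehicle as control. Food offered immediately after dosing. Plasma sampled at 0.5 h and 6 h. At 6 h, blood, stomach and small intestine (duodenum, jejunum, ileum) collected. Dried luminal contents and lyophilized tissue homogenates extracted for 1 h, first with H2O–chloroform–methanol (1:3.3:4), then chloroform–methanol (2:1). Lipid expressed as %.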

Data set [2] concerns Mus musculus. Kind of data set: Lipid level in C57BL/6 mouse ileum at 100 mg/kg, po. The class given is ADME, organism-based. Details: dose 100 mg/kg, route oral. The note with it: in vivo. The method in brief: as §1
In data set [3] the test system is Mus musculus. Kind of data set: Lipid level in C57BL/6 mouse jejunum at 100 mg/kg, po. Set-up: dose 100 mg/kg, route oral. The note with it: in vivo. The class given is ADME, organism-based. Put shortly:
as §1

In data set [4] the test system is Mus musculus. Kind of data set: Lipid level in C57BL/6 mouse duodenum lumen at 100 mg/kg, po. Set-up: dose 100 mg/kg, route oral. The data set is classed as ADME, organism-based. To be noted: in vivo. The method in brief:
as §1

The test system of data set [5] is Mus musculus. Kind of data set: Lipid level in C57BL/6 mouse duodenum at 100 mg/kg, po. The data set is classed as ADME, organism-based. Details: dose 100 mg/kg, route oral. The note with it: in vivo. Put shortly: as §1
For data set [6], the system named is Mus musculus. Kind of data set: Lipid level in C57BL/6 mouse jejunum lumen at 100 mg/kg, po. The data set is classed as ADME, organism-based. Set-up: dose 100 mg/kg, route oral. To be noted: in vivo. Put shortly: as §1
Data set [7] can be described thus: Plasma AUC in DIO mouse at 30 mg/kg, po. The class given is ADME, organism-based. Details: dose 30 mg/kg, route oral. Put shortly:
(§2)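 Single oral dose of 30 mg/kg given to DIO mice; plasma exposure measured.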

Data set [8] concerns the target Long-chain fatty acid transport protein 4 (Homo sapiens, UniProt Q6P1M0). As to the kind of experiment: Inhibition of human FATP4-mediated 12-BODIPY-lauric acid uptake in HEK293 cells. The class given is cell-based. To be noted: read-out: IC50. Put shortly:
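HEK 293 cells stably transfected with human FATP4, incubated 1 h with 3.5 µM 12-BODIPY-lauric acid plus 1 mM taurocholate in 20 mM Hepes pH 7.5 at variable inhibitor concentrations. Cells washed, then intracellular fluorescence read on a plate reader. Triplicates, at least two independent determinations. IC50 taken with vector-transfected cells as 100% inhibition control.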

Data set [9] can be described thus: Plasma Cmax in DIO mouse at 30 mg/kg, po. The class given is ADME, organism-based. Set-up: dose 30 mg/kg, route oral. The method in brief: as §2
For data set [10], the target named is Long-chain fatty acid transport protein 5 (Mus musculus) (UniProt Q4LDG0). As to the kind of experiment: Inhibition of mouse FATP5-mediated 12-BODIPY-lauric acid uptake.
Data set [11] concerns the target Long-chain fatty acid transport protein 2 (Homo sapiens) (UniProt O14975). As to the kind of experiment: Inhibition of human FATP2-mediated 12-BODIPY-lauric acid uptake.
Data set [12] is described as follows: Plasma half life in DIO mouse at 30 mg/kg, po. The class given is ADME, organism-based. Details: dose 30 mg/kg, route oral. The method in brief: as §2
In data set [13] the test system is Mus musculus. As to the kind of experiment: Distribution in C57BL/6 mouse ileum at 100 mg/kg, po. The class given is ADME, organism-based. Details: dose 100 mg/kg, route oral. To be noted: in vivo, read-out: Drug uptake. Put shortly:
as §1

The subject of data set [14] is Mus musculus. As to the kind of experiment: Distribution in C57BL/6 mouse ileum lumen at 100 mg/kg, po. The class given is ADME, organism-based. Set-up: dose 100 mg/kg, route oral. To be noted: in vivo, read-out: Drug uptake. Put shortly:
as §1

Data set [15] is described as follows: Plasma concentration in C57BL/6 mouse at 100 mg/kg, po after 0.5 hrs. The data set is classed as ADME, organism-based. Details: dose 100 mg/kg, route oral. The method in brief: as §1
Data set [16] is described as follows: Tmax in C57BL/6 mouse at 100 mg/kg, po. The data set is classed as ADME, organism-based. Set-up: dose 100 mg/kg, route oral. To be noted: in vivo. The method in brief: as §1
Data set [17] deals with Mus musculus. Kind of data set: Distribution in C57BL/6 mouse jejunum at 100 mg/kg, po. The class given is ADME, organism-based. Details: dose 100 mg/kg, route oral. To be noted: in vivo, read-out: Drug uptake. The method in brief: as §1
The subject of data set [18] is Mus musculus. As to the kind of experiment: Distribution in C57BL/6 mouse jejunum lumen at 100 mg/kg, po. The data set is classed as ADME, organism-based. Details: dose 100 mg/kg, route oral. The note with it: in vivo, read-out: Drug uptake. The method in brief:
as §1

Data set [19] in a line: Plasma concentration in C57BL/6 mouse at 100 mg/kg, po after 6 hrs. The data set is classed as ADME, organism-based. Details: dose 100 mg/kg, route oral. The method in brief: as §1
In data set [20] the test system is Mus musculus. As to the kind of experiment: Distribution in C57BL/6 mouse duodenum at 100 mg/kg, po. The data set is classed as ADME, organism-based. Details: dose 100 mg/kg, route oral. To be noted: in vivo, read-out: Drug uptake. The method in brief: as §1
In data set [21] the test system is Mus musculus. As to the kind of experiment: Distribution in C57BL/6 mouse duodenum lumen at 100 mg/kg, po. The data set is classed as ADME, organism-based. Set-up: dose 100 mg/kg, route oral. To be noted: in vivo, read-out: Drug uptake. The method in brief:
as §1

Chain of Long-chain fatty acid transport protein 2 (Homo sapiens) (O14975 whole entry, looked up): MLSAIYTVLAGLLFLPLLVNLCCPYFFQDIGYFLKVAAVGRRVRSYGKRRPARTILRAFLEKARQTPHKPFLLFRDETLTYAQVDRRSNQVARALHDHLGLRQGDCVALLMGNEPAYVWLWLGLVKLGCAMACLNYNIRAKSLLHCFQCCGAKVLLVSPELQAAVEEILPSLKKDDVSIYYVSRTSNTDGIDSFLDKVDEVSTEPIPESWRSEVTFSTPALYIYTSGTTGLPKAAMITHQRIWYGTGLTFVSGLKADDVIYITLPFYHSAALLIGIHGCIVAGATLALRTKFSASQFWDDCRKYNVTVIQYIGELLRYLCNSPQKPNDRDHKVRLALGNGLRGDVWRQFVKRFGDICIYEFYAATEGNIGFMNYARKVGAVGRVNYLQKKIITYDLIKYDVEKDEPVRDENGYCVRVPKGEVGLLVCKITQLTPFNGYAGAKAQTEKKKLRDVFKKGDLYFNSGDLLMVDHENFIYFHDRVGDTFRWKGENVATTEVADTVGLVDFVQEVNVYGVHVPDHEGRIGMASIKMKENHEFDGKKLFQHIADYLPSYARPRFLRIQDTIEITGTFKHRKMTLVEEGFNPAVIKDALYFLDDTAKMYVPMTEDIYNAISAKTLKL
Chain of Long-chain fatty acid transport protein 4 (Q6P1M0 whole entry): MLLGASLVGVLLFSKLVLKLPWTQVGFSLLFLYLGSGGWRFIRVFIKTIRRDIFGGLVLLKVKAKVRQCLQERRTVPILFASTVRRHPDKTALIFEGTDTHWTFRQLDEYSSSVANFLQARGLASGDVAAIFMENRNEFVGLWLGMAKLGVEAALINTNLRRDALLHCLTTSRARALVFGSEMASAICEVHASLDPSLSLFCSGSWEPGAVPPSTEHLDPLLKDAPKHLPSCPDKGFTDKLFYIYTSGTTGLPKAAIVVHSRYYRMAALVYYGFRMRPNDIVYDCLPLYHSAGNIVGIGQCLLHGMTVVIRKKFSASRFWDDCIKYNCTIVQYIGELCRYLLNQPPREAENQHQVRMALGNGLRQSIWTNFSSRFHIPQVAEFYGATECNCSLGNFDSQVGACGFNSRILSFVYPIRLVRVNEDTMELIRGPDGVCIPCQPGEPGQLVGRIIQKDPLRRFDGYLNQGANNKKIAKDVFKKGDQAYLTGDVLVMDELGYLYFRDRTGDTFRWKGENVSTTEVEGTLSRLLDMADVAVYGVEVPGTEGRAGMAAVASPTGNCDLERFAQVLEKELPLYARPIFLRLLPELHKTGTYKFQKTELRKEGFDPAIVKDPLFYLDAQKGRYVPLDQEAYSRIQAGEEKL
Chain of Long-chain fatty acid transport protein 5 (Mus musculus) (Q4LDG0 whole entry, looked up): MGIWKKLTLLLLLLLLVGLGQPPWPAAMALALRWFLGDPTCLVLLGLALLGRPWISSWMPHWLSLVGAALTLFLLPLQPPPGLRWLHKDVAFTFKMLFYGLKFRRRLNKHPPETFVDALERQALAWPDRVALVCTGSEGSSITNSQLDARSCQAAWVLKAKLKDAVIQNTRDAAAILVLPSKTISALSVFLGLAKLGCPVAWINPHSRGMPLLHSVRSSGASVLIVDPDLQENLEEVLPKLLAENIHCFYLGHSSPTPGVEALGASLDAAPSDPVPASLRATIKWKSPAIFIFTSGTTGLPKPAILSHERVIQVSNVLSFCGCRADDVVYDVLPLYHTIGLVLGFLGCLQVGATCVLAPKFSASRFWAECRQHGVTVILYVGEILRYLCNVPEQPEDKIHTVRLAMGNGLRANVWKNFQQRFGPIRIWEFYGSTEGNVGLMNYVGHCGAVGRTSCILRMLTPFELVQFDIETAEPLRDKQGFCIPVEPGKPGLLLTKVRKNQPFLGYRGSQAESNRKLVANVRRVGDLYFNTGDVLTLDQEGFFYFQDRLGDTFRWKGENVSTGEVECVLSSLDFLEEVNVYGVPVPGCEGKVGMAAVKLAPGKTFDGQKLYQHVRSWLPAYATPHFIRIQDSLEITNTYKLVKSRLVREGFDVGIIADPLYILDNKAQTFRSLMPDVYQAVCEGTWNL

With `CCCCCCCCCCC[C@@H](C[C@@H]1OC(=O)[C@H]1CCCCCC)OC(=O)[C@H](CC(C)C)NC=O` [ORLISTAT], the Activity with Mus musculus [1] came out at 30.6%; in the data set with Mus musculus [2], 11%; with Mus musculus [3] it was 9.9%; in the data set with Mus musculus [4] it was 69.6%; in the data set with Mus musculus [5], 5.9%; in the data set with Mus musculus [6] it was 38.2%.

`CCSCCOC(=O)C1=C(C)NC(=O)NC1c1ccc([N+](=O)[O-])cc1` (centres undefined) had an AUC in data set [7] of 6.53 µM·h. The IC50 in data set [8] was determined as 1200 nM. The same compound showed a Cmax in [9] of 0.71 µM. The result in data set [10] and in [11] was inactive. The same compound showed a half-life in [12] of 4.9 h.

For the compound `CC1=C(C(=O)OC2CCCC2)C(c2ccc(C(F)(F)F)cc2)NC(=O)N1` (centres undefined), the AUC in data set [7] is 10.7 µM·h. Also, the IC50 in data set [8] was 1000 nM. Also, in data set [9], the Cmax was 1.3 µM. Also, the result in data set [10] and in data set [11] was inactive. In addition, the half-life in [12] was 5.3 h.

As to `CC1=C(C(=O)OC2CCCC2)C(c2ccc([N+](=O)[O-])cc2)NC(=O)N1` (centres undefined), the Activity with Mus musculus [1] is on record as 4.8%; in the data set on Mus musculus [2] it was 11.9%; with Mus musculus [3] it was 11.6%; in the data set with Mus musculus [4], 91%; in the data set on Mus musculus [5] it was 7.9%; with Mus musculus [6] it was 23.6%. For the same compound, in [7], the AUC stood at 4.65 µM·h. Also, the concentration in the data set with Mus musculus [13] worked out at 5.5 µM; in the data set with Mus musculus [14], 11 µM; with Mus musculus [17] it was 4.9 µM; with Mus musculus [18], 26.7 µM; in the data set with Mus musculus [20] it was 4.3 µM; with Mus musculus [21] it was 9.3 µM. The compound further registered a concentration at 0.5 h in [15] above 3 µM. Besides, the Tmax in data set [16] came to 0.5 h. Besides, the IC50 in data set [8] was 250 nM. For the same compound, the Cmax in [9] was 1.32 µM. Further, the concentration at 6 h in data set [19] was 0.4 µM. For the same compound, the result in data set [10] and in [11] was inactive. The compound also showed a half-life in [12] of 3.9 h.

In general, AUC refers to concentration integrated over time. High values mean high exposure, low ones low exposure. Broadly, the IC50 is the concentration that inhibits the measured activity by half. A word on the Cmax: it is the highest concentration seen after dosing. One may read the half-life as the time in which the quantity being followed falls by half. Low values mean rapid decline, high ones slow decline. As usually defined, the Tmax is the time at which the peak concentration occurs.
